# Source: PubChem (several laboratories)
# BaF3 parental: parental Ba/F3 cell viability inhibition, counter-screen for JAK2V617F inhibitor project, murine pro-B, CellTiter-Glo luminescence; 1.1% of 220,000 active; CellTiter-Glo ATP luminescence; inhibition, % at 5.6 µM;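 active means inhibition above a per-campaign cutoff, the mean inhibition of all tested compounds plus 3 SD, cut at about 27% in these data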;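 further: 0% = DMSO wells and 100% = JAK Inhibitor I control wells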
# IEC-6 tox: cytotoxicity in IEC-6 intestinal epithelial cells, primary screen, cytotoxicity control for KLF5 inhibitor project, cell-based, luminescence; AID 1825, 2009; 0.78% of 290,000 active; IEC-6 cytotoxicity, luminescence viability; inhibition, % at 5 µM; in the data active means inhibition above about 22%;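 further: 0% = plate median of test compound wells and 100% = cytotoxic reference compound wells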
# Ba/F3 V617F tox: reduced viability of JAK2V617F-dependent Ba/F3 cells, primary screen, JAK2V617F inhibitor project, cell-based, Ba/F3 EpoR-JAK2V617F, luminescence; inhibition, % at 5.6 µM; 1.1% of 220,000 active; ATP luminescence; AID 1446, 2008;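 active means inhibition above the campaign mean plus 3 SD over all tested compounds, cut at about 24% in these data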;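 further: cytokine-independent growth of Ba/F3 cells driven by EpoR plus mutant JAK2; 0% = DMSO-treated cells and 100% = JAK inhibitor I control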
# APP transl inh: inhibitors of APP translation via 5'UTR reporter, primary screen, APP 5'UTR luciferase, SH-SY5Y cells; SH-SY5Y APP 5'UTR-luciferase reporter, luminescence; inhibition, % at 2 µM; 0.82% of 190,000 active;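 active means inhibition above a set limit, derived from the sample mean plus 3 SD, cut at about 45% in these data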
# MT stabilize HCS: microtubule stabilizers in HeLa cells, primary screen, imaging, high-content imaging | % tubulin-high responders, % at 10 µM | 0.83% of 200,000 active | HeLa tubulin immunostaining HCS, 24 h; share of cells brighter than vehicle mean+2SD | AID 2205, 2009;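 active means plate Z-score above 3 for both tubulin-high and condensed-nucleus cell shares, with cell loss under 80%, at 10 µM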;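 further: anti alpha tubulin signal scored within the nucleus-defined area of each cell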
# bCat nuc transl: modulators of beta-catenin nuclear translocation, primary screen, imaging, HeLa cells, immunofluorescence, high-content | 0.3% of 190,000 active | nuclear translocation activity, % at 5 µM;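 active means nuclear translocation activity above 50% at 5 µM, with a well cell count of 50 or more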;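 further: per-cell ratio of nuclear to cytoplasmic median beta-catenin stain intensity; plate controls were DMSO negative control for no effect and GSK-3 inhibitor IX positive control for full effect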
#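 System: Human HeLa cells, endogenous beta-catenin | Compound dosing: 5 µM primary, 0.02–20 µM confirmation | Timing: 24 h compound exposure at 37°C, 5% CO2 | Measured by: Fluorescence imaging of beta-catenin antibody stain plus DAPI | Read-out basis: % activation of per-cell nuclear versus cytoplasmic median beta-catenin signal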
# Numbers without * were called inactive; · = no result shown. The list is not random: actives were taken first. Their share in the collection is about 2.2%.
SMILES,BaF3 parental,IEC-6 tox,Ba/F3 V617F tox,APP transl inh,MT stabilize HCS,bCat nuc transl
COC(=O)C1=C(C)NC2=C(C(=O)CC(c3cccs3)C2)C1c1ccsc1 (centres undefined),22,16,10,0,26*,-3
N=c1c2c(n(Cc3ccc([N+](=O)[O-])cc3)c3c1CCC3)CCCC2,10,-5,0,-7,2,1
COc1ccc(N(C)C(=O)C2CCN(S(=O)(=O)c3cccc4nonc34)CC2)cc1,·,3,·,·,·,·
COc1ccc2c(C)c(CC(=O)N3C[C@H]4C[C@@H](C3)c3cccc(=O)n3C4)c(=O)oc2c1OC,·,-1,·,·,·,·
O=C(Nc1ccccc1Br)C1CC(=O)N(c2ccc3c4c(cccc24)CC3)C1 (centres undefined),2,0,-2,-1,38*,4
COCCN(C(=O)c1csnn1)C(C(=O)NC1CCCCC1)c1ccccc1F (centres undefined),·,0,·,·,·,·
Cc1cc(C)n(CCC(=O)Nc2ccc3c(c2)OCCO3)n1,·,-4,·,·,·,·
CCOc1ccccc1/C=N/Nc1ccc(Cl)nn1,·,-2,·,·,·,·
O=[N+]([O-])c1ccc(O)c(/C=N/Nc2ccccn2)c1,34*,5,68*,76*,4,23
COn1c(-c2ccccc2)nc2ccc(Cl)cc21,1,-4,-1,·,3,0
COC(=O)Nc1ccc(S(=O)(=O)N2CCCCC2C(=O)O)cc1 (centres undefined),5,1,-3,3,3,-3
CC(C1CC2CCC1C2)n1c(-c2ccco2)n[nH]c1=S (centres undefined),8,-3,-2,54*,4,1
Cc1nc(SCC(=O)Nc2nc3ccccc3s2)c(C#N)c(C)c1C,9,5,1,64*,3,-2
Cc1ccc(-n2c(-c3ccco3)n[nH]c2=S)cc1,6,-1,-4,4,3,-1
CCCCn1nnnc1SCC(=O)NNC(=O)C1CCCCC1,2,2,3,-24,2,0
CC(C)c1ccc(NC(=O)CSc2nc3ccccc3nc2N2CCCC2)cc1,·,-4,·,·,·,·
Cc1oc(-c2cccc(Cl)c2)nc1CN1CCC(C(=O)NCCCN2CCCC2=O)CC1,7,-3,-4,15,4,·
COc1ccc(NS(=O)(=O)c2cccc(NC(=O)c3ccc(S(=O)(=O)N4CCCCCC4)cc3)c2)cc1,44*,11,42*,22,18*,0
c1ccc2c(Nc3nncs3)c3ccccc3nc2c1,-3,2,-2,·,·,0
CN(C)S(=O)(=O)c1cccc(NC(=O)CSc2nc3c(cc2C#N)C(=O)CC(C)(C)C3)c1,4,10,4,20,24*,6
O=C(N/N=C/c1ccc(Cl)cc1)c1sccc1OCc1ccc(F)cc1,47*,22,72*,·,19*,0
Cc1nc2cc(C(=O)N3c4ccccc4CC3C)ccc2s1 (centres undefined),8,19,-1,5,26*,47
O=C1c2cccc3cc([N+](=O)[O-])cc(c23)C(=O)N1CCN1CCCC1,104*,100*,99*,·,·,5
O=C(O)C(=O)/C(=C\c1ccccc1)c1ccc2ccccc2n1,-1,-1,-5,-129,3,·
Clc1ccc(COc2cccc(CNCc3ccncc3)c2)cc1,38*,2,5,0,4,1
SMILES,BaF3 parental,IEC-6 tox,Ba/F3 V617F tox,APP transl inh,MT stabilize HCS,bCat nuc transl
COc1ccc2[nH]c(=O)c(CN(Cc3ccco3)C(=O)c3ccccc3)cc2c1,2,-9,2,14,4,-7
CN1CCc2c(sc(NC(=O)c3ccco3)c2C(N)=O)C1,·,-3,·,·,·,·
CCCOCCOC(=O)c1[nH]c2c(c1C)C(=O)CC(c1cc(OC)ccc1OC)C2 (centres undefined),2,1,2,44,11*,4
O=C(OCC#Cc1c(COC(=O)c2ccccc2)nnn1Cc1ccccc1)c1ccccc1,·,·,·,·,·,-2
CCC(=O)Nc1ccc(C(=O)Cn2ncc(Cl)c(Cl)c2=O)cc1,45*,18,78*,·,·,-1
O=C1N=C2N(CCN3CCCCC3)c3ccccc3N2/C1=C\c1ccc([N+](=O)[O-])o1,1,-5,-2,96*,40,0
CC(=O)c1ccc(N2CCN(C(=O)c3cccs3)CC2)c(F)c1,·,1,·,·,·,·
Cc1cccc(-c2nnc(NC(=O)c3ccco3)s2)c1,·,0,·,·,·,·
Cc1ccn2c(Nc3ccccc3)c(-c3ccccn3)nc2c1,7,-2,4,59*,5,2
Cn1cnc([N+](=O)[O-])c1S(=O)(=O)c1cccc(Cl)c1,102*,68*,86*,9,3,-1
CC(C)COc1ccc(C2NC(=O)NC2=O)cc1 (centres undefined),5,5,2,11,2,0
Cc1cc(O)c(C2=Nc3ccccc3SC(c3ccc(Cl)cc3)C2)c(=O)o1 (centres undefined),2,0,-2,-112,6,2
CCn1c2ccccc2c2cc(/C=N/NC(=O)c3ccccc3)ccc21,2,0,2,-1,20*,1
Cc1ccc(C(=O)c2cc([N+](=O)[O-])ccc2N2CCCCC2)c(C)c1,87*,89*,88*,96*,6,59*
O=C(O)c1ccc(Nc2cc(Cl)c3nonc3c2[N+](=O)[O-])cc1,0,2,-6,-2,3,3
Cc1cc(NC(=O)c2cc(-c3ccco3)on2)nn1Cc1ccc(Cl)cc1,5,-2,-3,15,18*,·
CCCC(=O)NC(c1ccc(Cl)cc1Cl)c1ccc2cccnc2c1O (centres undefined),·,19,·,·,·,·
CN(C)N=Nc1ccc(-c2cn(Cc3ccccc3)cn2)cc1,·,10,·,·,·,·
N#Cc1ccc(N2C(=O)[C@@H]3C(C(=O)c4ccc5ccccc5n4)=NN[C@@H]3C2=O)cc1,0,4,-4,7,4,-2
CN=C1c2cc3cc(OC)ccc3n2CCN1Cc1ccccc1,8,10,16,36,40*,·
N#CC(C#N)=C1C=CC=CN1/C(=C\c1ccco1)C(=O)c1ccc(Br)cc1,2,4,-3,93*,4,5
COc1ccccc1C1=NNC(=Nc2cccc(S(=O)(=O)N(C)C)c2)SC1,2,2,-5,11,3,1
O=C(COC(=O)CCCN1C(=O)c2cccc3cccc(c23)C1=O)Nc1cccc(Br)c1,3,3,2,-2,13*,·
Cc1cccc(-c2nnc3n2N=C(c2ccccc2)CS3)c1,4,1,-1,-6,3,2
COc1cc(CNCCNC(=O)c2nonc2N)ccc1OCc1ccc(Cl)cc1,4,6,-1,3,2,2
COC(=O)C[N+](C)(C)CC#Cc1ccccc1,8,-7,-1,-13,1,-2
CCCC1=Nc2cc(C(=O)NCCCOC(C)C)ccc2Sc2ccccc21,11,5,7,2,22*,72*
Cc1ccc2nc(NC(=O)C3CCN(S(=O)(=O)c4cc([N+](=O)[O-])ccc4Cl)CC3)sc2c1,38*,2,37*,9,5,·
Fc1ccccc1/C=N/Nc1nc2ccccc2o1,·,0,·,·,·,·
Cn1cc(C2CC(c3ccccc3)=NN2C(=O)c2ccccc2)c2ccccc21 (centres undefined),8,3,-3,2,24*,1
